SENP1 inh = inhibitors of human SENP1 SUMO protease catalytic domain; Q9P0U3; AID 624204; hit rate 0.21% among 360,000; inhibition, % at 10 µM; recombinant SENP1 catalytic domain, CyPet-SUMO1-YPet FRET cleavage;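 active = inhibition at least 30% at 10 µM, raw YFP signal under a set limit, fluorescence ratio 0.5 to 1.5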;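 also: 0% = enzyme with DMSO and 100% = no enzyme wells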
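Compound: 10 µM single point, 0.5% DMSO; Test system: hSENP1 catalytic domain, recombinant; Timing: 50 min reaction at room temperature; Technique: FRET, CFP and YFP emission; Control set: no-enzyme wells low, DMSO-plus-enzyme wells high control.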
SENP6 inh = SENP6 protease inhibition | hit rate 1.8% among 330,000 | Q9GZR1 | AID 2599 | Recombinant SENP6 catalytic domain, aminoluciferin luminescence | inhibition, % at 10 µM;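 active = inhibition above about 50% at the single tested dose, limit read from the data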;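 also: plate controls were DMSO wells with enzyme for no effect and DMSO wells lacking enzyme for full effect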
Target sequence (Q9GZR1 628-1112 limits assumed): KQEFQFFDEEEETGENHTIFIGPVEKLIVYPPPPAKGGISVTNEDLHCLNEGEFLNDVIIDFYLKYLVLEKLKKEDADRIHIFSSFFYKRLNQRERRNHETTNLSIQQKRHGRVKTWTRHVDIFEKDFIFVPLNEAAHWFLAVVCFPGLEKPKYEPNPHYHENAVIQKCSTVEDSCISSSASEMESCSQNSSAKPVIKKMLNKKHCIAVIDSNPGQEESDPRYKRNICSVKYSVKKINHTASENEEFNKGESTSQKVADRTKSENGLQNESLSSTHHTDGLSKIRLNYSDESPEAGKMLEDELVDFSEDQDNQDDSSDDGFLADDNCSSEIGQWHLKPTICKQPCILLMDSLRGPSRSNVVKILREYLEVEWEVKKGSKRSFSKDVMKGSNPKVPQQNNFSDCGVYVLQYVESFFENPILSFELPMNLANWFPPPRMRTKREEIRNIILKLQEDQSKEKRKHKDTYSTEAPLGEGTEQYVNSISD
SENP7 inh = inhibitors of human SENP7 protease; AID 434973; Q9BQF6; hit rate 1.5% among 330,000; inhibition, % at 5 µM; recombinant SENP7, Z-RLRGG-aminoluciferin luminescence, 40 min;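 active = inhibition above about 50% at the single test dose, limit read from the data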;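 also: plate controls were DMSO with enzyme for no effect and no enzyme buffer wells for full effect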
SENP8 block-1 = SENP8 protease inhibition; Q96LD8; purified SENP8, Z-RLRGG-aminoluciferin cleavage, luminescence; inhibition, % at 10 µM; hit rate 1.2% among 330,000; AID 2540; in the data active = inhibition above about 50%
Platelet DG rel = platelet dense granule release activity | human platelet-rich plasma, SFLLRN dense granule ATP release, luminescence | inhibition, %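 (compounds screened at 7.5 µM in platelet-rich plasma)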 | hit rate 0.22% among 300,000 | AID 1663;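 active = mean replicate score, as percent of positive control, at or above 50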
SENP8 block-2 = SENP8 (human) protease inhibition. recombinant SENP8, Nedd8 substrate fluorescence. inhibition, % at 20 µM. hit rate 0.64% among 360,000; in the data active = inhibition mostly above about 40%, no sharp cut-off; inactive = mostly below about 27%
* = called active by the depositor. Rows were chosen to be rich in hits. Some 2.6% of all compounds tested hit in one or more screens of this group.

How did COc1cccc(/C=N/NC(=O)C(=O)N/N=C/c2cccc(OC)c2O)c1O do in these assays?
SENP1 inh: 3; SENP8 block-2: 3

What do the screens show for `O=C(c1ccco1)[C@@H]1[C@@H]2C(=O)N(c3ccccc3)C(=O)[C@@H]2C2c3ccccc3C=CN21` (stereo partly drawn)?
SENP1 inh: -25; SENP6 inh: 87*; SENP7 inh: 7; SENP8 block-1: 64*; Platelet DG rel: -3; SENP8 block-2: -2

What do the screens show for `CCCNC(=O)c1cc(C2CCCN(C(=O)c3ccc(NC(C)=O)cc3)C2)on1` (stereo not drawn)?
SENP1 inh: 0; SENP8 block-2: 11

How did CCN(c1ccc(OC)cc1)S(=O)(=O)c1nnc(NC(=O)c2ccc(C)cc2)s1 do in these assays?
SENP1 inh: 0; SENP6 inh: 13; SENP7 inh: 4; SENP8 block-1: 1; Platelet DG rel: 0; SENP8 block-2: -125

Results for Cc1ccc(/C=C/C(=O)Nc2ccc(S(=O)(=O)Nc3onc(C)c3C)cc2)cc1 ?
SENP1 inh: 2; SENP6 inh: -15; SENP7 inh: 1; SENP8 block-1: 4; Platelet DG rel: -1; SENP8 block-2: 14

How did CCc1ccc2nc(N3C(=O)C(O)=C(C(=O)c4ccco4)C3c3cccs3)sc2c1 (stereo not drawn) do in these assays?
SENP1 inh: -18; SENP6 inh: 55*; SENP7 inh: 38; SENP8 block-1: 30; Platelet DG rel: 2; SENP8 block-2: -114

Results for O=c1oc2ccccc2c(NC(c2ccccc2)c2ccccc2)c1[N+](=O)[O-] ?
SENP1 inh: 0; SENP6 inh: -20; SENP7 inh: -11; SENP8 block-1: -11; Platelet DG rel: -2; SENP8 block-2: 13

Results for CCCCC(=Nc1ccc(N)cc1)C1=C(O)C(C(=O)OC)C(C)(C)CC1=O (stereo not drawn) ?
SENP1 inh: 48*; SENP6 inh: 14; SENP7 inh: 6; SENP8 block-1: -2; Platelet DG rel: 2; SENP8 block-2: 54*

How did CN(C(=O)c1cc(C(=O)N(C)c2ccccc2)cc([N+](=O)[O-])c1)c1ccccc1 do in these assays?
SENP1 inh: 0; SENP6 inh: 15; SENP7 inh: -3; SENP8 block-1: -6; Platelet DG rel: -3; SENP8 block-2: 31

Results for CCS(=O)(=O)c1ccc2oc(Nc3ccccc3Br)nc2c1 ?
SENP1 inh: 1; SENP6 inh: 92*; SENP7 inh: 95*; SENP8 block-1: 87*; Platelet DG rel: 27; SENP8 block-2: 1

What do the screens show for `COc1cccc(-c2nn(-c3ccccc3)cc2C(=O)O)c1`?
SENP1 inh: 0; SENP6 inh: -8; SENP7 inh: 1; SENP8 block-1: -1; Platelet DG rel: 62*; SENP8 block-2: 14

How did Oc1ccc2ccccc2c1N=Nc1ccccn1 do in these assays?
SENP1 inh: 11; SENP6 inh: 23; SENP7 inh: -5; SENP8 block-1: 15; Platelet DG rel: -4; SENP8 block-2: 41*

Results for O=C1C(Cl)=C(NS(=O)(=O)c2ccc([N+](=O)[O-])cc2)C(=O)c2ccccc21 ?
SENP1 inh: 3; SENP6 inh: 12; SENP7 inh: 16; SENP8 block-1: 11; Platelet DG rel: 4; SENP8 block-2: 53*

Results for O=C1C2C3C=CC(CC3)C2S(=O)(=O)C2C3C=CC(CC3)C12 (stereo not drawn) ?
SENP1 inh: 1; SENP8 block-2: 7

What do the screens show for `Cc1ccccc1NC(=O)Cn1c(C)nc2ccc(N)cc2c1=O`?
SENP1 inh: -4; SENP6 inh: 4; SENP7 inh: 0; SENP8 block-1: 3; Platelet DG rel: 0; SENP8 block-2: -404

Results for O=c1oc(-c2cc3ccccc3o2)nc2sc3c(c12)CCCC3 ?
SENP1 inh: -21; SENP6 inh: -23; SENP7 inh: -7; SENP8 block-1: 0; Platelet DG rel: 3; SENP8 block-2: -123

Results for COCc1cc(C)nc(SCC[N+](C)(C)CC(=O)c2ccc(Br)cc2)c1C#N ?
SENP1 inh: 0; SENP6 inh: -19; SENP7 inh: -9; SENP8 block-1: -10; Platelet DG rel: 51*; SENP8 block-2: 14

What do the screens show for `Nc1nc(-c2ccccc2)c(N=Nc2ccc(Cl)cc2)s1`?
SENP1 inh: 7; SENP6 inh: -12; SENP7 inh: -2; SENP8 block-1: -6; Platelet DG rel: 3; SENP8 block-2: 46*

Results for O=C(Nc1cccc(F)c1)C1CCN(C(=O)Cc2ccccc2)CC1 ?
SENP1 inh: 1; SENP6 inh: 3; SENP7 inh: 6; SENP8 block-1: 5; Platelet DG rel: 51*; SENP8 block-2: 28

How did O=C(Nc1cccc(NC(=O)c2cccnc2Cl)c1)c1ccco1 do in these assays?
SENP1 inh: -1; SENP6 inh: 12; SENP7 inh: 7; SENP8 block-1: 1; Platelet DG rel: 112*; SENP8 block-2: 6

Results for Cc1ccc2nc(N3C(=O)C(O)=C(C(=O)c4ccc(C)o4)C3c3ccco3)sc2c1 (stereo not drawn) ?
SENP1 inh: -83; SENP6 inh: 78*; SENP7 inh: 76*; SENP8 block-1: 64*; SENP8 block-2: -132

Results for COC(=O)C[C@H]1C=C[C@@H](NC(=O)C2CC2)[C@@H](CO)O1 ?
SENP1 inh: 0; SENP8 block-2: 18

Results for CCC(C)c1ccccc1O (stereo not drawn) ?
SENP1 inh: 2; SENP6 inh: 2; SENP7 inh: 9; SENP8 block-1: 0; SENP8 block-2: -3

How did CCC(C)NS(=O)(=O)c1cc2c3c(c1)CCN3C(=O)CC2 (stereo not drawn) do in these assays?
SENP1 inh: 0; SENP6 inh: -5; SENP7 inh: 11; SENP8 block-1: -2; Platelet DG rel: 1; SENP8 block-2: 24

Results for C=CCOc1ccc(/C=C/C(=O)OCC(=O)NCc2ccco2)cc1 ?
SENP1 inh: -1; SENP6 inh: 0; SENP7 inh: 2; SENP8 block-1: -14; Platelet DG rel: 0; SENP8 block-2: 12

How did Cc1nc(Nc2ccc3c(c2)OCO3)c2oc3ccccc3c2n1 do in these assays?
SENP1 inh: -7; SENP6 inh: 14; SENP7 inh: 0; SENP8 block-1: 6; Platelet DG rel: 2; SENP8 block-2: -84

Results for CCSc1nnc(NC(=O)c2ccco2)s1 ?
SENP1 inh: 0; SENP6 inh: -8; SENP7 inh: 0; SENP8 block-1: -7; Platelet DG rel: -26; SENP8 block-2: -19

How did CCC(c1ccccc1)C(CC)c1cc(O)c(O)c(O)c1 (stereo not drawn) do in these assays?
SENP1 inh: 0; SENP8 block-2: 64*

High-throughput results as filed in PubChem BioAssay.
